Measurements reported in ChEMBL document CHEMBL4257459, “Synergistic antifungal effect of cyclized chalcone derivatives and fluconazole against Candida albicans” (2017).
Converted amounts (≈) assume the structure as drawn.

What was measured:
Candida albicans [1] = experiment: Antifungal activity against fluconazole resistant Candida albicans 167-2 by CLSI protocol based broth microdilution method; format: functional
Summary of the method: (§1)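 Broth microdilution per CLSI M27-A3 against clinical C. albicans isolates. Strains sub-cultured at least twice on Tryptone Soya Agar, 37 °C, 48 h. Compounds dissolved in DMSO at 2000 μg mL–1 stock. Fluconazole positive control, plus culture, media and vehicle controls. Run in duplicate; MIC in μg mL–1.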

Candida albicans [2] = experiment: Antifungal activity against fluconazole resistant Candida albicans A171 by CLSI protocol based broth microdilution method; format: functional; summary of the method: as §1
Candida albicans [3] = experiment: Antifungal activity against fluconazole resistant Candida albicans 167-1 by CLSI protocol based broth microdilution method; format: functional; summary of the method: as §1
Candida albicans [4] = experiment: Antifungal activity against fluconazole susceptible Candida albicans 002B1 by CLSI protocol based broth microdilution method; format: functional
Summary of the method: (§2)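 Clinical isolates and control strain subcultured at least twice on TSA, 37 °C, 48 h. MICs by CLSI M27-A3 broth microdilution; compounds dissolved in DMSO to 2000 μg mL–1 stock. Fluconazole positive control, culture, media and DMSO vehicle controls in each run. Duplicate experiments; MIC in μg mL–1.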

Candida albicans [5] = experiment: Antifungal activity against fluconazole susceptible Candida albicans 003gr by CLSI protocol based broth microdilution method; format: functional; summary of the method: as §2
Candida albicans [6] = experiment: Antifungal activity against fluconazole susceptible Candida albicans 004gr by CLSI protocol based broth microdilution method; format: functional; summary of the method: as §2
Candida albicans [7] = experiment: Antifungal activity against fluconazole susceptible Candida albicans 004B1 by CLSI protocol based broth microdilution method; format: functional; summary of the method: as §2
Candida albicans [8] = experiment: Antifungal activity against fluconazole susceptible Candida albicans 0079gr by CLSI protocol based broth microdilution method; format: functional; summary of the method: as §2
Candida albicans [9] = experiment: Antifungal activity against fluconazole susceptible Candida albicans 0072gr by CLSI protocol based broth microdilution method; format: functional; summary of the method: as §2
Candida albicans [10] = experiment: Antifungal activity against Candida albicans ATCC 90028 by CLSI protocol based broth microdilution method; format: functional; summary of the method: as §2
Candida albicans [11] = experiment: Antifungal activity against fluconazole resistant Candida albicans A171 in presence of fluconazole by CLSI protocol based broth microdilution method; format: functional
Summary of the method: (§3)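 Checkerboard-style combination with fluconazole at a 1 : 1 ratio, over concentrations 2–4 fold below each agent's MIC alone, by CLSI broth microdilution. Fractional inhibitory concentration index calculated and interpreted as synergy (<0.5), additive (0.5–1), indifferent or antagonistic.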

Candida albicans [12] = experiment: Antifungal activity against fluconazole resistant Candida albicans 167-1 in presence of fluconazole by CLSI protocol based broth microdilution method; format: functional; summary of the method: as §3
Candida albicans [13] = experiment: Antifungal activity against fluconazole resistant Candida albicans 167-2 in presence of fluconazole by CLSI protocol based broth microdilution method; format: functional; summary of the method: as §3
Candida albicans [14] = experiment: Antifungal activity against fluconazole susceptible Candida albicans 002B1 in presence of fluconazole by CLSI protocol based broth microdilution method; format: functional
Candida albicans [15] = experiment: Antifungal activity against fluconazole susceptible Candida albicans 003gr in presence of fluconazole by CLSI protocol based broth microdilution method; format: functional
Candida albicans [16] = experiment: Antifungal activity against fluconazole susceptible Candida albicans 004gr in presence of fluconazole by CLSI protocol based broth microdilution method; format: functional
Candida albicans [17] = experiment: Antifungal activity against fluconazole susceptible Candida albicans 004B1 in presence of fluconazole by CLSI protocol based broth microdilution method; format: functional
Candida albicans [18] = experiment: Antifungal activity against fluconazole susceptible Candida albicans 0079gr in presence of fluconazole by CLSI protocol based broth microdilution method; format: functional
Candida albicans [19] = experiment: Antifungal activity against fluconazole susceptible Candida albicans 0072gr in presence of fluconazole by CLSI protocol based broth microdilution method; format: functional
Candida albicans [20] = experiment: Antifungal activity against Candida albicans ATCC 90028 in presence of fluconazole by CLSI protocol based broth microdilution method; format: functional
Candida albicans [21] = experiment: Inhibition of ABC efflux pumps in fluconazole resistant Candida albicans A171 assessed as reduction in energy-dependent rhodamine 6G efflux in presence of 0.1 M glucose after 25 mins by fluorescence assay relative to control
Summary of the method: (§4)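 Cells grown in TSB at 37 °C for 8 h, washed, resuspended in glucose-free PBS at 1 × 10^8 cells. De-energized 45 min with 5 mM deoxyglucose plus 5 mM dinitrophenol. […] Washed, sampled 5–25 min, then 0.1 M glucose added. Absorbance 527 nm, R6G from standard curve.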

Candida albicans [22] = experiment: Inhibition of ABC efflux pumps in fluconazole resistant Candida albicans 167-1 assessed as reduction in energy-dependent rhodamine 6G efflux in presence of 0.1 M glucose after 25 mins […] relative to control
Candida albicans [23] = experiment: Inhibition of ABC efflux pumps in fluconazole resistant Candida albicans 167-2 assessed as reduction in energy-dependent rhodamine 6G efflux in presence of 0.1 M glucose after 25 mins […] relative to control
Candida albicans [24] = experiment: Inhibition of ABC efflux pumps in fluconazole susceptible Candida albicans 002B1 assessed as reduction in energy-dependent rhodamine 6G efflux in presence of 0.1 M glucose after 25 mins […] relative to control
Candida albicans [25] = experiment: Inhibition of ABC efflux pumps in fluconazole susceptible Candida albicans 003gr assessed as reduction in energy-dependent rhodamine 6G efflux in presence of 0.1 M glucose after 25 mins […] relative to control
Candida albicans [26] = experiment: Inhibition of ABC efflux pumps in fluconazole susceptible Candida albicans 004gr assessed as reduction in energy-dependent rhodamine 6G efflux in presence of 0.1 M glucose after 25 mins by fluorescence assay relative to control; summary of the method: as §4
Candida albicans [27] = experiment: Inhibition of ABC efflux pumps in fluconazole susceptible Candida albicans 004B1 assessed as reduction in energy-dependent rhodamine 6G efflux in presence of 0.1 M glucose after 25 mins by fluorescence assay relative to control; summary of the method: as §4
Candida albicans [28] = experiment: Inhibition of ABC efflux pumps in fluconazole susceptible Candida albicans 0079gr assessed as reduction in energy-dependent rhodamine 6G efflux in presence of 0.1 M glucose after 25 mins by fluorescence assay relative to control; summary of the method: as §4
Candida albicans [29] = experiment: Inhibition of ABC efflux pumps in fluconazole susceptible Candida albicans 0072gr assessed as reduction in energy-dependent rhodamine 6G efflux in presence of 0.1 M glucose after 25 mins […] relative to control
Candida albicans [30] = experiment: Inhibition of ergosterol biosynthesis in fluconazole resistant Candida albicans A171 at 0.5 to 1 times MIC relative to control; format: functional
Summary of the method: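 Total sterols quantified by alcoholic KOH extraction in cells grown in 50 ml TSB with compounds at MIC and ½ MIC; untreated and 8 μg mL–1 fluconazole controls. Spectral scan; ergosterol content from A281.5 and A230 absorbances, dilution factor and pellet weight, correcting for 24(28) DHE.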

Candida albicans [31] = experiment: Inhibition of ergosterol biosynthesis in fluconazole susceptible Candida albicans ATCC 90028 at 0.5 to 1 times MIC relative to control; format: functional
Summary of the method: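 ATCC90028 grown in 50 ml TSB with MIC and ½ MIC of compound; untreated and 8 μg mL–1 fluconazole controls. Sterols extracted by alcoholic KOH method and spectrophotometrically scanned; ergosterol % calculated from A281.5 and A230 (E values 290 and 518) with dilution factor, per pellet weight.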

Structure (SMILES)	MIC (Candida albicans [1]) [µg/mL]	MIC (Candida albicans [2]) [µg/mL]	MIC (Candida albicans [3]) [µg/mL]	MIC (Candida albicans [4]) [µg/mL]	MIC (Candida albicans [5]) [µg/mL]	MIC (Candida albicans [6]) [µg/mL]	MIC (Candida albicans [7]) [µg/mL]	MIC (Candida albicans [8]) [µg/mL]	MIC (Candida albicans [9]) [µg/mL]	MIC (Candida albicans [10]) [µg/mL]	fractional inhibitory concentration index (FICI) (Candida albicans [11])	fractional inhibitory concentration index (FICI) (Candida albicans [12])	fractional inhibitory concentration index (FICI) (Candida albicans [13])	fractional inhibitory concentration index (FICI) (Candida albicans [14])	fractional inhibitory concentration index (FICI) (Candida albicans [15])	fractional inhibitory concentration index (FICI) (Candida albicans [16])	fractional inhibitory concentration index (FICI) (Candida albicans [17])	fractional inhibitory concentration index (FICI) (Candida albicans [18])	fractional inhibitory concentration index (FICI) (Candida albicans [19])	fractional inhibitory concentration index (FICI) (Candida albicans [20])	also measured
O=C1NC(c2ccccc2)=CC(c2ccccc2)N1 (configuration not stated)	8 to 16 (≈ 32 to 63.9 µM)	8 to 16 (≈ 32 to 63.9 µM)	8 to 16 (≈ 32 to 63.9 µM)	1 to 8 (≈ 4 to 32 µM)	1 to 8 (≈ 4 to 32 µM)	1 to 8 (≈ 4 to 32 µM)	1 to 8 (≈ 4 to 32 µM)	1 to 8 (≈ 4 to 32 µM)	1 to 8 (≈ 4 to 32 µM)	1 to 8 (≈ 4 to 32 µM)	0.129 - 0.27	0.129 - 0.27	0.129 - 0.27	0.31 - 1.5	0.31 - 1.5	0.31 - 1.5	0.31 - 1.5	0.31 - 1.5	0.31 - 1.5	0.31 - 1.5	inhibition (Candida albicans [21]): < 20%; inhibition (Candida albicans [22]): < 20%; inhibition (Candida albicans [23]): < 20%; inhibition (Candida albicans [24]): < 20%; inhibition (Candida albicans [25]): < 20%; inhibition (Candida albicans [26]): < 20%; inhibition (Candida albicans [27]): < 20%; inhibition (Candida albicans [28]): < 20%; inhibition (Candida albicans [29]): < 20%; inhibition (INH) (Candida albicans [30]): 49 - 94%; inhibition (INH) (Candida albicans [31]): 66 - 99%
c1ccc(-c2cc(-c3ccccc3)[nH]n2)cc1	62 to 125 (≈ 281 to 567 µM)	62 to 125 (≈ 281 to 567 µM)	62 to 125 (≈ 281 to 567 µM)	16 to 62 (≈ 72.6 to 281 µM)	16 to 62 (≈ 72.6 to 281 µM)	16 to 62 (≈ 72.6 to 281 µM)	16 to 62 (≈ 72.6 to 281 µM)	16 to 62 (≈ 72.6 to 281 µM)	16 to 62 (≈ 72.6 to 281 µM)	16 to 62 (≈ 72.6 to 281 µM)	0.625 - 1.5	0.625 - 1.5	0.625 - 1.5	0.63 - 2.5	0.63 - 2.5	0.63 - 2.5	0.63 - 2.5	0.63 - 2.5	0.63 - 2.5	0.63 - 2.5	inhibition (Candida albicans [21]): < 20%; inhibition (Candida albicans [22]): < 20%; inhibition (Candida albicans [23]): < 20%; inhibition (Candida albicans [24]): < 20%; inhibition (Candida albicans [25]): < 20%; inhibition (Candida albicans [26]): < 20%; inhibition (Candida albicans [27]): < 20%; inhibition (Candida albicans [28]): < 20%; inhibition (Candida albicans [29]): < 20%; inhibition (INH) (Candida albicans [30]): 49 - 94%; inhibition (INH) (Candida albicans [31]): 66 - 99%
